# Assay results: ChEMBL document CHEMBL5154634, “A Modular Synthetic Route Involving N-Aryl-2-nitrosoaniline Intermediates Leads to a New Series of 3-Substituted Halogenated Phenazine Antibacterial Agents” (J Med Chem, 2021)
# The source made the active and inactive calls. The rule behind the calls is not given here.
# Tests used:
# [1] = tested on: Staphylococcus aureus; assay: Antibacterial activity against methicillin-resistant Staphylococcus aureus 138 assessed as bacterial growth inhibition; format: functional
# [2] = tested on: Staphylococcus aureus; assay: Antibacterial activity against methicillin-resistant Staphylococcus aureus 129 assessed as bacterial growth inhibition; format: functional
# [3] = tested on: Staphylococcus aureus; assay: Induction of iron starvation in methicillin-resistant Staphylococcus aureus BAA-1707 biofilms assessed as upregulation of sfaA gene expression at 1 uM incubated for 4 hrs by RT-qPCR analysis; format: functional
# Procedure, shortened: (§1)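 MRSA BAA-1707 grown in TSB with 0.5% glucose to OD600 ~0.8–1.0, then biofilms formed 20 h at 37 °C statically in gelatin-coated 24-well plates. Biofilms treated 4 h at 37 °C with compound (1 μM or 1/10 MBEC) or DMSO vehicle. RNA extracted; only RIN ≥7 samples used. One-step SYBR RT-qPCR; ΔCT normalised to ptaA. Three independent experiments.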
# [4] = tested on: HeLa; assay: Cytotoxicity against human HeLa cells assessed as reduction in cell viability incubated for 24 hrs by LDH release assay; format: toxicity, cell-based
# Procedure, shortened: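 HeLa cells in DMEM with 10% FBS, treated at 70–80% confluence with 25, 50 and 100 μM for 24 h. LDH in supernatant measured by 30 min reaction at room temperature, then stop solution and absorbance at 490 nm. Controls: 2% Triton X-100 (maximum), medium only, DMSO vehicle. Three independent experiments.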
# [5] = tested on: Staphylococcus aureus; assay: Induction of iron starvation in methicillin-resistant Staphylococcus aureus BAA-1707 biofilms assessed as upregulation of MW0695 gene expression at 1/10XMBEC incubated for 4 hrs by RT-qPCR analysis; format: functional; procedure, shortened: as §1
# [6] = tested on: Staphylococcus aureus; assay: Antibacterial activity against methicillin-resistant Staphylococcus aureus 147 assessed as bacterial growth inhibition; format: functional
# [7] = tested on: Staphylococcus aureus; assay: Induction of iron starvation in methicillin-resistant Staphylococcus aureus BAA-1707 biofilms assessed as upregulation of sbnC gene expression at 1/10XMBEC incubated for 4 hrs by RT-qPCR analysis; format: functional; procedure, shortened: as §1
# [8] = tested on: Enterococcus faecium; assay: Bactericidal activity against methicillin-resistant vancomycin-resistant Enterococcus faecium ATCC 700221 planktonic cells assessed as planktonic eradication incubated for 24 hrs followed by incubation for overnight in fresh medium by Calgary biofilm device assay; format: functional
# Procedure, shortened: (§2)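 Calgary biofilm device. Biofilms grown 24 h at 37 °C in TSB with 0.5% glucose, then challenged 24 h with twofold compound dilutions. 20 μL of challenge medium transferred into fresh TSB with 0.5% glucose and incubated overnight at 37 °C. MBC is the concentration with no visible turbidity. At least three independent experiments.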
# [9] = tested on: Staphylococcus aureus; assay: Induction of iron starvation in methicillin-resistant Staphylococcus aureus BAA-1707 biofilms assessed as upregulation of sbnC gene expression at 1 uM incubated for 4 hrs by RT-qPCR analysis; format: functional; procedure, shortened: as §1
# [10] = tested on: Staphylococcus aureus; assay: Antibacterial activity against methicillin-resistant Staphylococcus aureus clinical isolate 2 assessed as bacterial growth inhibition; format: functional
# [11] = tested on: Staphylococcus aureus; assay: Induction of iron starvation in methicillin-resistant Staphylococcus aureus BAA-1707 biofilms assessed as upregulation of isdB gene expression at 1/10XMBEC incubated for 4 hrs by RT-qPCR analysis; format: functional; procedure, shortened: as §1
# [12] = tested on: Erythrocyte; assay: Hemolytic activity against human RBC at 200 uM measured after 1 hr; format: toxicity, cell-based
# Procedure, shortened: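 2% hRBCs exposed to compound at 200 μM final, added from DMSO stock, for 1 h at 37 °C. Supernatant OD read at 405 nm. Hemolysis normalized between DMSO (0%) and Triton X (100%); three independent experiments.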
# [13] = tested on: Enterococcus faecalis; assay: Antibacterial activity against Enterococcus faecalis OG1RF ATCC 47077 assessed as bacterial growth inhibition incubated for 16 hrs by broth microdilution susceptibility test; format: functional
# [14] = tested on: Mycobacterium tuberculosis; assay: Antibacterial activity against Mycobacterium tuberculosis CDC1551 assessed as bacterial growth inhibition incubated for 5 days by luminescence based analysis; format: functional; conditions: CDC1551, 120 h, time 5 day
# Procedure, shortened: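 Bioluminescent Mtb-lux CDC1551 reporter grown in Middlebrook 7H9 with 0.05% Tween 80, 10% OADC and kanamycin to OD600 0.4–0.8, then diluted to OD600 0.02. Added to twofold drug dilutions (0.003–200 μM). Incubated 5 days at 37 °C, 5% CO2. Luminescence read against 1% DMSO and 10 μM rifampicin controls to give % growth inhibition. MIC taken from a modified Gompertz fit.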
# [15] = tested on: Staphylococcus epidermidis; assay: Bactericidal activity against methicillin-resistant Staphylococcus epidermidis ATCC 35984 planktonic cells assessed as planktonic eradication incubated for 24 hrs followed by incubation for overnight in fresh medium by Calgary biofilm device assay; format: functional; procedure, shortened: as §2
# [16] = tested on: Staphylococcus aureus; assay: Antibacterial activity against methicillin-resistant Staphylococcus aureus clinical isolate 1 assessed as bacterial growth inhibition; format: functional
# [17] = tested on: Staphylococcus epidermidis; assay: Antibacterial activity against methicillin-resistant Staphylococcus epidermidis ATCC 35984 assessed as bacterial growth inhibition incubated for 16 hrs by broth microdilution susceptibility test; format: functional
# Procedure, shortened: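 CLSI broth microdilution with 11 twofold dilutions (0.05–50 μM). About 10^5 cells per well from a log-phase culture. DMSO vehicle up to 0.5% v/v. At least three independent experiments.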
# [18] = tested on: Staphylococcus epidermidis; assay: Antibiofilm activity against methicillin-resistant Staphylococcus epidermidis ATCC 35984 biofilms assessed as biofilm eradication incubated for 24 hrs followed by incubation for 24 hrs in fresh medium by Calgary biofilm device assay; format: functional
# Procedure, shortened: (§3)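 Calgary biofilm device. Mid-log culture diluted 1000-fold in TSB with 0.5% glucose; biofilms grown on pegs 24 h at 37 °C. Pegs washed and challenged with twofold compound dilutions for 24 h at 37 °C, then moved to fresh medium for 24 h. MBEC is the lowest concentration leaving wells non-turbid. At least three independent experiments.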
# [19] = tested on: HepG2; assay: Cytotoxicity against human HepG2 cells assessed as reduction in cell viability […] by Alamar blue assay; format: toxicity, cell-based
# [20] = tested on: Staphylococcus aureus; assay: Induction of iron starvation in methicillin-resistant Staphylococcus aureus BAA-1707 biofilms assessed as upregulation of sfaA gene expression at 1/10XMBEC incubated for 4 hrs by RT-qPCR analysis; format: functional; procedure, shortened: as §1
# [21] = tested on: Enterococcus faecium; assay: Antibiofilm activity against methicillin-resistant vancomycin-resistant Enterococcus faecium ATCC 700221 biofilms assessed as biofilm eradication incubated for 24 hrs followed by incubation for 24 hrs in fresh medium by Calgary biofilm device assay; format: functional; procedure, shortened: as §3
# [22] = tested on: Staphylococcus aureus; assay: Bactericidal activity against methicillin-resistant Staphylococcus aureus BAA-44 planktonic cells assessed as planktonic eradication incubated for 24 hrs followed by incubation for overnight in fresh medium by Calgary biofilm device assay; format: functional; procedure, shortened: as §2
# [23] = Dissociation constant, pKa of the compound at 125 uM by UV-vis spectrophotometric analysis; format: physicochemical; conditions: 125 µM
# Procedure, shortened: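 Compound at 125 μM final in phosphate buffers (KH₂PO₄/Na₂HPO₄) in 1:1 water/methanol, pH 4.07–9.66; ammonium hydroxide added for pH above 9.80. UV-vis scans 200–800 nm to find λmax of phenol and phenolate forms. Absorbance at each λmax plotted against pH.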
# [24] = tested on: Enterococcus faecalis; assay: Bactericidal activity against […] Enterococcus faecalis OG1RF ATCC 47077 planktonic cells assessed as planktonic eradication incubated for 24 hrs followed by incubation for overnight in fresh medium by Calgary biofilm device assay; format: functional
# Procedure, shortened: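 Calgary biofilm device in BHI. Biofilms grown 24 h at 37 °C and challenged 24 h with twofold compound dilutions. Challenge medium subcultured 1:10 into fresh BHI overnight at 37 °C. MBC is the concentration with no turbidity. At least three independent experiments.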
# [25] = tested on: Staphylococcus aureus; assay: Induction of iron starvation in methicillin-resistant Staphylococcus aureus BAA-1707 biofilms assessed as upregulation of isdB gene expression at 1 uM incubated for 4 hrs by RT-qPCR analysis; format: functional; procedure, shortened: as §1
# [26] = tested on: J774; assay: Cytotoxicity against mouse J774 cells assessed as reduction in cell viability […] by Alamar blue assay; format: toxicity, cell-based
# [27] = tested on: Staphylococcus aureus; assay: Antibiofilm activity against methicillin-resistant Staphylococcus aureus BAA-44 biofilms assessed as biofilm eradication incubated for 24 hrs followed by incubation for 24 hrs in fresh medium by Calgary biofilm device assay; format: functional; procedure, shortened: as §3
# [28] = tested on: Staphylococcus aureus; assay: Antibacterial activity against methicillin-resistant Staphylococcus aureus 156 assessed as bacterial growth inhibition; format: functional
# [29] = tested on: Enterococcus faecalis; assay: Antibiofilm activity against Enterococcus faecalis OG1RF ATCC 47077 biofilms assessed as biofilm eradication incubated for 24 hrs followed by incubation for 24 hrs in fresh medium by Calgary biofilm device assay; format: functional
# Procedure, shortened: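 Calgary biofilm device. Biofilms grown 24 h at 37 °C in BHI from mid-log culture diluted 1000-fold. Pegs washed and then challenged 24 h with twofold serial dilutions. Pegs moved to fresh BHI for 24 h recovery. MBEC = lowest concentration leaving no turbidity; at least three independent experiments.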
# [30] = tested on: Staphylococcus aureus; assay: Induction of iron starvation in methicillin-resistant Staphylococcus aureus BAA-1707 biofilms assessed as upregulation of MW0695 gene expression at 1 uM incubated for 4 hrs by RT-qPCR analysis; format: functional; procedure, shortened: as §1
# [31] = tested on: Staphylococcus aureus; assay: Antibiofilm activity against methicillin-resistant Staphylococcus aureus BAA-1707 biofilms assessed as biofilm eradication incubated for 24 hrs followed by incubation for 24 hrs in fresh medium by Calgary biofilm device assay; format: functional; procedure, shortened: as §3
structure (smiles),measurement,setting,value
Oc1c(Br)cc(Br)c2nc3ccccc3nc12,MIC,[1],1.25 µM
same,MIC,[2],1.25 µM
same,Activity,[3],Active
same,IC50,[4],> 100 µM
same,Activity,[5],Active
same,MIC,[6],1.25 µM
same,Activity,[7],Active
same,MBC,[8],18.8 µM
same,Activity,[9],Active
same,MIC,[10],1.25 µM
same,Activity,[11],Active
same,Activity,[12],<= 1%
same,MIC,[13],12.5 µM
same,MIC,[14],13.7 µM
same,MBC,[15],25 µM
same,MIC,[16],1.25 µM
same,MIC,[17],2.35 µM
same,MBEC,[18],50 µM
same,IC50,[19],> 100 µM
same,Activity,[20],Active
same,MBEC,[21],12.5 µM
same,MBC,[22],37.5 µM
same,pKa,[23],7.12
same,MBC,[24],25 µM
same,Activity,[25],Active
same,IC50,[26],> 100 µM
same,MBEC,[27],75 µM
same,MIC,[28],1.25 µM
same,MBEC,[29],>200 µM
same,Activity,[30],Active
same,MBEC,[31],100 µM
